Experimental data as given in ChEMBL document CHEMBL2331277, “Design, synthesis and pharmacological evaluation of omeprazole-like agents with anti-inflammatory activity” (2013).

What was measured:
Rattus norvegicus [1] = assay: Antiinflammatory activity against carrageenan-induced paw edema in Sprague-Dawley rat assessed as inhibition of paw volume at 10 mg/kg, po measured 180 mins post challenge by plethysmometer; assay type: functional; details: 3 h
Rattus norvegicus [2] = assay: Antiulcerogenic activity in pylorus ligation-induced gastric ulcer Sprague-Dawley rat model assessed as pH of gastric juice at 7.2 mg/kg, po for 3 days (Rvb =2.60 +/-0.55 ); assay type: functional
Rattus norvegicus [3] = assay: Antiinflammatory activity against carrageenan-induced paw edema in Sprague-Dawley rat assessed as inhibition of paw volume at 30 mg/kg, po measured 180 mins post challenge by plethysmometer; assay type: functional; details: 3 h
Rattus norvegicus [4] = assay: Antiinflammatory activity against carrageenan-induced paw edema in Sprague-Dawley rat assessed as paw volume at 20 mg/kg, po measured 60 mins post challenge by plethysmometer (reference value: 0.90 +/- 0.03 ml); assay type: functional
Rattus norvegicus [5] = assay: Antiulcerogenic activity in pylorus ligation-induced gastric ulcer Sprague-Dawley rat model assessed as volume of gastric juice at 3.6 mg/kg, po for 3 days (Rvb =5.96 +/-0.80 ml ); assay type: functional
Rattus norvegicus [6] = assay: Antiulcerogenic activity in pylorus ligation-induced gastric ulcer Sprague-Dawley rat model assessed as pH of gastric juice at 3.6 mg/kg, po for 3 days (Rvb =2.60 +/-0.55 ); assay type: functional
Rattus norvegicus [7] = assay: Antiinflammatory activity against carrageenan-induced paw edema in Sprague-Dawley rat assessed as paw volume at 20 mg/kg, po measured 120 mins post challenge by plethysmometer (reference value: 1.13 +/- 0.04 ml); assay type: functional
Mus musculus [8] = assay: Antiulcerogenic activity in ethanol-induced gastric ulcer Swiss albino mouse model assessed as lesion length at 3.6 mg/kg administered intragastrically for 3 days; assay type: functional, Stomach; details: route intragastric
How it was run: (§1)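 Mice, n = 6 per group, given 3.6 or 7.2 mg/kg, omeprazole 3.6 mg/kg, or vehicle (0.25% w/v carboxymethyl cellulose) for 3 days. After a 24 h fast, 90% ethanol (10 ml/kg) was given intragastrically. Animals were killed 1 h later. Stomachs were opened along the greater curvature and lesion lengths measured under a microscope.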

Rattus norvegicus [9] = assay: Antiulcerogenic activity in pylorus ligation-induced gastric ulcer Sprague-Dawley rat model assessed as stomach H+/K+-ATPase activity measuring Pi release per hour per mg protein at 7.2 mg/kg, po for 3 days (Rvb =11.44 +/-1.5 umol ); assay type: functional
Rattus norvegicus [10] = assay: Antiinflammatory activity against carrageenan-induced paw edema in Sprague-Dawley rat assessed as paw volume at 10 mg/kg, po measured 120 mins post challenge by plethysmometer (reference value: 1.13 +/- 0.04 ml); assay type: functional
Rattus norvegicus [11] = assay: Antiulcerogenic activity in pylorus ligation-induced gastric ulcer Sprague-Dawley rat model assessed as stomach peptic activity measuring tyrosine release for 4 hrs at 3.6 mg/kg, po for 3 days (Rvb =5.70 +/-2.40 ug/ml ); assay type: functional
How it was run: (§2)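 Pylorus-ligated rat model as above (3-day oral dosing, 3.6 or 7.2 mg/kg, 5 h ligation). Gastric juice sample (0.1 ml) was incubated with 2.9 ml acid hemoglobin substrate (2.5 g/100 ml, pH 2.2) for 30 min at 37 °C. Reaction was stopped with ice-cold 0.6 M TCA and centrifuged. Liberated amino acids were read by Lowry, expressed as µg tyrosine/ml.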

Rattus norvegicus [12] = assay: Antiinflammatory activity against carrageenan-induced paw edema in Sprague-Dawley rat assessed as paw volume at 10 mg/kg, po measured 60 mins post challenge by plethysmometer (reference value: 0.90 +/- 0.03 ml); assay type: functional
Rattus norvegicus [13] = assay: Antiulcerogenic activity in pylorus ligation-induced gastric ulcer Sprague-Dawley rat model assessed as stomach peptic activity measuring tyrosine release for 4 hrs at 7.2 mg/kg, po for 3 days (Rvb =5.70 +/-2.40 ug/ml ); assay type: functional; how it was run: as §2
Mus musculus [14] = assay: Antiulcerogenic activity in ethanol-induced gastric ulcer Swiss albino mouse model assessed as lesion length at 7.2 mg/kg administered intragastrically for 3 days; assay type: functional, Stomach; details: route intragastric; how it was run: as §1
Mus musculus [15] = assay: Antiulcerogenic activity in ethanol-induced gastric ulcer Swiss albino mouse model assessed as inhibition of ulceration at 7.2 mg/kg administered intragastrically for 3 days relative to control; assay type: functional; details: Stomach, po, 72 h, route intragastric; how it was run: as §1
Rattus norvegicus [16] = assay: Antiulcerogenic activity in pylorus ligation-induced gastric ulcer Sprague-Dawley rat model assessed as volume of gastric juice at 7.2 mg/kg, po for 3 days (Rvb =5.96 +/-0.80 ml ); assay type: functional
Rattus norvegicus [17] = assay: Antiinflammatory activity against carrageenan-induced paw edema in Sprague-Dawley rat assessed as paw volume at 30 mg/kg, po measured 60 mins post challenge by plethysmometer (reference value: 0.90 +/- 0.03 ml); assay type: functional
Rattus norvegicus [18] = assay: Antiinflammatory activity against carrageenan-induced paw edema in Sprague-Dawley rat assessed as paw volume at 30 mg/kg, po measured 120 mins post challenge by plethysmometer (reference value: 1.13 +/- 0.04 ml); assay type: functional
Mus musculus [19] = assay: Antiulcerogenic activity in ethanol-induced gastric ulcer Swiss albino mouse model assessed as inhibition of ulceration at 3.6 mg/kg administered intragastrically for 3 days relative to control; assay type: functional; details: Stomach, po, 72 h, route intragastric; how it was run: as §1
Rattus norvegicus [20] = assay: Antiinflammatory activity against carrageenan-induced paw edema in Sprague-Dawley rat assessed as inhibition of paw volume at 20 mg/kg, po measured 180 mins post challenge by plethysmometer; assay type: functional; details: 3 h
Rattus norvegicus [21] = assay: Antiulcerogenic activity in pylorus ligation-induced gastric ulcer Sprague-Dawley rat model assessed as stomach H+/K+-ATPase activity measuring Pi release per hour per mg protein at 3.6 mg/kg, po for 3 days (Rvb =11.44 +/-1.5 umol ); assay type: functional
Rattus norvegicus [22] = assay: Antiinflammatory activity against carrageenan-induced paw edema in po dosed Sprague-Dawley rat assessed as inhibition of paw volume measured 180 mins post challenge by plethysmometer; assay type: functional, organism-based

Row | Structure (SMILES) | inhibition in vivo at 10 mg/kg (Rattus norvegicus [1]) | pH (Rattus norvegicus [2]) | inhibition in vivo at 30 mg/kg (Rattus norvegicus [3]) | Activity (Rattus norvegicus [4]) | Activity (Rattus norvegicus [5]) | pH (Rattus norvegicus [6]) | Activity (Rattus norvegicus [7]) | Activity (Mus musculus [8]) | Activity (Rattus norvegicus [9]) | Activity (Rattus norvegicus [10]) | Activity (Rattus norvegicus [11]) | Activity (Rattus norvegicus [12]) | Activity (Rattus norvegicus [13]) | Activity (Mus musculus [14]) | inhibition in vivo at 7.2 mg/kg (Mus musculus [15]) | Activity (Rattus norvegicus [17]) | Activity (Rattus norvegicus [18]) | inhibition in vivo at 3.6 mg/kg (Mus musculus [19]) | inhibition in vivo at 20 mg/kg (Rattus norvegicus [20]) | Activity (Rattus norvegicus [21]) | further results
1 | Cc1nc2cc(NCc3ccccn3)ccc2n1C[C@@H](O)[C@H]1O[C@H](O)[C@@H](O)[C@H]1O | 8% | 4.41 | 52% | 0.68 mL | 2.4 mL | 4.04 | 0.69 mL | 68 mm | 6.02 µmol | 0.89 mL | 4.72 µg/mL | 0.69 mL | 4.44 µg/mL | 58 mm | 54% | 0.63 mL | 0.64 mL | 46% | 47% | 6.91 µmol | Activity (Rattus norvegicus [16]): 2.3 mL
2 | COc1c(C)cnc(CNc2ccc3c(c2)nc(C)n3C[C@@H](O)[C@H]2O[C@H](O)[C@@H](O)[C@H]2O)c1C | 36% | 4.39 | 56% | 0.5 mL | 2.48 mL | 4.14 | 0.48 mL | 47 mm | 6.62 µmol | 0.64 mL | 4.8 µg/mL | 0.61 mL | 4.56 µg/mL | 30 mm | 76.2% | 0.49 mL | 0.43 mL | 62.6% | 50% | 7.01 µmol | Activity (Rattus norvegicus [16]): 2.38 mL
3 | COc1ccnc(CNc2ccc3[nH]c(C)nc3c2)c1C | 11% |  | 55% | 0.69 mL |  |  | 0.69 mL |  |  | 0.9 mL |  | 0.7 mL |  |  |  | 0.64 mL | 0.65 mL |  | 52% |  | 
4 | COc1ccc2[nH]c([S+]([O-])Cc3ncc(C)c(OC)c3C)nc2c1 (configuration not stated) [OMEPRAZOLE] |  |  |  |  | 2.64 mL | 4.26 |  | 40 mm |  |  | 4.92 µg/mL |  |  |  |  |  |  | 68.3% |  | 7.1 µmol | 
5 | COc1ccnc(CNc2ccc3c(c2)nc(C)n3C[C@@H](O)[C@H]2O[C@H](O)[C@@H](O)[C@H]2O)c1OC | 41% | 4.73 | 72% | 0.44 mL | 2.56 mL | 4.53 | 0.4 mL | 49 mm | 6.34 µmol | 0.52 mL | 4.79 µg/mL | 0.53 mL | 4.54 µg/mL | 34 mm | 73% | 0.41 mL | 0.38 mL | 61% | 62% | 6.88 µmol | Activity (Rattus norvegicus [16]): 2.39 mL
6 | COc1ccnc(CNc2ccc3[nH]c(C)nc3c2)c1OC | 15% | 4.01 | 61% | 0.7 mL | 2.98 mL | 3.64 | 0.69 mL | 88 mm | 6.88 µmol | 0.88 mL | 5.02 µg/mL | 0.7 mL | 4.74 µg/mL | 67 mm | 46.8% | 0.65 mL | 0.65 mL | 30% | 57% | 7.91 µmol | inhibition (Rattus norvegicus [22]): Dose-dependent effect; Activity (Rattus norvegicus [16]): 2.6 mL
7 | O=C([O-])Cc1ccccc1Nc1c(Cl)cccc1Cl.[Na+] [DICLOFENAC SODIUM] |  |  |  | 0.38 mL |  |  | 0.35 mL |  |  |  |  |  |  |  |  |  |  |  | 73% |  | 
8 | Cc1nc2cc(NCc3ccccn3)ccc2[nH]1 | 10% |  | 45% | 0.9 mL |  |  | 1.08 mL |  |  | 1.08 mL |  | 0.97 mL |  |  |  | 0.87 mL | 1.03 mL |  | 32% |  | 
9 | COc1c(C)cnc(CNc2ccc3[nH]c(C)nc3c2)c1C | 10% |  | 53% | 0.69 mL |  |  | 0.67 mL |  |  | 0.88 mL |  | 0.7 mL |  |  |  | 0.64 mL | 0.62 mL |  | 49% |  | 
10 | COc1ccnc(CNc2ccc3c(c2)nc(C)n3C[C@@H](O)[C@H]2O[C@H](O)[C@@H](O)[C@H]2O)c1C | 22% | 4.31 | 58% | 0.68 mL | 2.31 mL | 4.1 | 0.68 mL | 53 mm | 6 µmol | 0.88 mL | 4.62 µg/mL | 0.68 mL | 4.34 µg/mL | 42 mm | 66.6% | 0.63 mL | 0.64 mL | 57.9% | 53% | 6.78 µmol | Activity (Rattus norvegicus [16]): 2.24 mL
